Active and inactive are the calls of the source. No cut-off for these calls is given here.
Assays:
[1] = Chemoprevention index, ratio of IC50 for mouse Hepa-1c1c7 cells to drug level required to double specific quinone reductase activity in mouse Hepa-1c1c7 cells; type: functional
Procedure, shortened: (§1)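 Hepa 1c1c7 cells seeded at 4000 cells/mL, grown 24 h at 37 °C under CO2, then medium changed. Compounds added in 10% DMSO, serially diluted over 0.15-20 µg/mL, and incubated a further 48 h. QR measured as NADPH-dependent, menadiol-mediated MTT reduction to formazan. Protein by crystal violet at 595 nm in duplicate plates. Specific activity expressed relative to solvent control. CD = concentration giving 2-fold activity, CQ = 4-fold. CI = IC50/CD or IC50/CQ.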

[2] = Growth inhibition of mouse Hepa-1c1c7 cells by crystal violet staining; type: cell-based; conditions: Mus musculus, Hepa-1c1c7
Procedure, shortened: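 Hepa 1c1c7 cells seeded at 4000 cells/mL and grown 24 h at 37 °C, then medium changed. Compounds added in 10% DMSO, serially diluted over 0.15-20 µg/mL, and exposed 48 h. Viability read by crystal violet staining at 595 nm. IC50 taken as the half-maximal inhibitory concentration of cell viability.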

[3] = Chemoprevention index, ratio of IC50 for mouse Hepa-1c1c7 cells to drug level required to induce 4-fold increase in quinone reductase activity in mouse Hepa-1c1c7 cells; type: functional; procedure, shortened: as §1
Mus musculus [4] = assay: Induction of quinone reductase activity in BALB/c mouse liver at 2.5 mg/0.2 ml/day administered intragastrically for 3 consecutive day; type: functional, organism-based
Procedure, shortened: (§2)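 BALB/c mice, n = 3, dosed intragastrically for 3 consecutive days at 2.5 mg per mouse per day in 0.2 mL sesame oil. Quinone reductase activity was then assessed in liver, lung, colon, stomach and mammary gland tissue, and the change in activity is reported for each organ.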

Mus musculus [5] = assay: Induction of quinone reductase activity in BALB/c mouse mammary gland at 2.5 mg/0.2 ml/day administered intragastrically for 3 consecutive day; type: functional, organism-based; procedure, shortened: as §2
Mus musculus [6] = assay: Induction of quinone reductase activity in BALB/c mouse colon at 2.5 mg/0.2 ml/day administered intragastrically for 3 consecutive day; type: functional, organism-based; procedure, shortened: as §2
Mus musculus [7] = assay: Induction of quinone reductase activity in BALB/c mouse lung at 2.5 mg/0.2 ml/day administered intragastrically for 3 consecutive day; type: functional, organism-based; procedure, shortened: as §2
Mus musculus [8] = assay: Induction of quinone reductase activity in BALB/c mouse stomach at 2.5 mg/0.2 ml/day administered intragastrically for 3 consecutive day; type: functional, organism-based; procedure, shortened: as §2

Row | Structure (SMILES) | Ratio [1] | IC50 [2] [µM] | Ratio [3] | Activity (Mus musculus [4]) | Activity (Mus musculus [5]) | Activity (Mus musculus [6]) | Activity (Mus musculus [7]) | Activity (Mus musculus [8])
1 | CC1=C(CO)C(=O)O[C@@H]([C@@H](C)[C@H]2CC[C@H]3[C@@H]4C[C@@H](O)C5=CC=CC(=O)[C@]5(C)[C@H]4CC[C@]23C)C1 [JABOROSALACTONE B] | 11.1 | 38.5 | 26.9 | – | – | – | – | –
2 | CC1=C(C)[C@]2(OC1=O)[C@H](O)[C@@H](C)[C@]1(O)CC[C@H]3[C@@H]4CC=C5CC=CC(=O)[C@]5(C)[C@H]4C[C@@]2(O)[C@@]31C [JABOROSALACTONE P] | >57 | > 42.7 | – | inactive | inactive | inactive | inactive | inactive
3 | C[C@@H](c1ccc2c(c1)CC[C@H]1[C@H]2[C@@H]2O[C@@H]2[C@@]2(O)CC=CC(=O)[C@]12C)C1C[C@]2(C)O[C@]2(C)[C@H](O)O1 (some centres undefined) [NICANDRENONE] | 4.1 | 42.9 | 1.1 | – | – | – | – | –
4 | CC1=C(C)[C@H]([C@H]2O[C@@]3(O)C[C@H]4[C@@H](C[C@H]5O[C@]56CC=CC(=O)[C@]46C)[C@@H]4CC[C@@](O)([C@@H]2C)[C@]43C)OC1=O [TRECHONOLIDE A] | 28.7 | 7.74 | 6.1 | – | – | – | – | –
5 | C[C@H]1C[C@H]([C@](C)(O)[C@H]2[C@@H](O)C[C@H]3[C@@H]4C[C@H]5O[C@]56[C@@H](O)C=CC(=O)[C@]6(C)[C@H]4CC[C@]23C)OC(=O)[C@@H]1C [WITHAPHYSACARPIN] | 11.1 | 4.8 | 2.5 | – | – | – | – | –

From ChEMBL document CHEMBL1148136, “Induction of quinone reductase by withanolides” (J Nat Prod, 2002)
